Results from ChEMBL document CHEMBL3525931, “Stereoselective interaction of pantoprazole with ABCG2. II. In vitro flux analysis” (Drug Metab Dispos, 2012).

Tests used:
[1] = molecular target: T1, Broad substrate specificity ATP-binding cassette transporter ABCG2 (Homo sapiens, UniProt Q9UNQ0); test: Observed permeability in MDCK2 cells expressing human ABCG2 assessed as ABCG2-mediated basolateral to apical transport at 50 uM after 0.5 to 1 hrs by HPLC method; assay type: ADME, cell-based; conditions: mdck-ii
T1 sequence (Q9UNQ0 whole entry): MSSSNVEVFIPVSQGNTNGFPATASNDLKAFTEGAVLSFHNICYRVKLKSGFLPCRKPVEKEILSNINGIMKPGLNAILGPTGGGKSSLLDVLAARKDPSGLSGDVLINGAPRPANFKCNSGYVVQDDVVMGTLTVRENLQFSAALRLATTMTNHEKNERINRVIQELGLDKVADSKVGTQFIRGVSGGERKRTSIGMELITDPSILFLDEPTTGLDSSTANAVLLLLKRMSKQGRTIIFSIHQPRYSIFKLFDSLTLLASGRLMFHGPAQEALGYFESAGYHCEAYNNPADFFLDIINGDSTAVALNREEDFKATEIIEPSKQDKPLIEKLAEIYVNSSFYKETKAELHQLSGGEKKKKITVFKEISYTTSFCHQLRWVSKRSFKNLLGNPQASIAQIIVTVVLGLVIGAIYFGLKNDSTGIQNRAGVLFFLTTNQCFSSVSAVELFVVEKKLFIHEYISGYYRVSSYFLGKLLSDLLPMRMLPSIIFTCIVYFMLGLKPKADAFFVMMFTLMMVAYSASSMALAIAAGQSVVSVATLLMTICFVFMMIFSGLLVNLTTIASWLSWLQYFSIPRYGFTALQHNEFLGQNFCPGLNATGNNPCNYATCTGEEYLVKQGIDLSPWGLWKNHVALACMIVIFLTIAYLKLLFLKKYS
Method in brief: (§1)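 Mock (empty pcDNA3.1) or rat Abcg2/human ABCG2-transfected MDCKII, G418-selected, seeded on 3.0-μm Transwell filters at 1.0×10^6 cells/well, grown 4 days to TEER >200 Ω·cm². Single isomer loaded apical or basolateral in serum-free Opti-MEM I with 0.2 μCi/ml [3H]mannitol, 37°C 5% CO2. Receiver sampled at 0.5 and 1 h. Quantified by HPLC-UV 290 nm. Permeability = initial rate/(area × donor concentration). Efflux ratio = B→A rate / A→B rate. n = 3, mean ± S.D.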

[2] = molecular target: T2, Broad substrate specificity ATP-binding cassette transporter ABCG2 (Rattus norvegicus, UniProt Q80W57); test: Observed permeability in MDCK2 cells expressing rat ABCG2 assessed as ABCG2-mediated apical to basolateral transport at 200 uM after 0.5 to 1 hrs by HPLC method; assay type: ADME, cell-based; conditions: mdck-ii; method in brief: as §1
T2 sequence (Q80W57 whole entry): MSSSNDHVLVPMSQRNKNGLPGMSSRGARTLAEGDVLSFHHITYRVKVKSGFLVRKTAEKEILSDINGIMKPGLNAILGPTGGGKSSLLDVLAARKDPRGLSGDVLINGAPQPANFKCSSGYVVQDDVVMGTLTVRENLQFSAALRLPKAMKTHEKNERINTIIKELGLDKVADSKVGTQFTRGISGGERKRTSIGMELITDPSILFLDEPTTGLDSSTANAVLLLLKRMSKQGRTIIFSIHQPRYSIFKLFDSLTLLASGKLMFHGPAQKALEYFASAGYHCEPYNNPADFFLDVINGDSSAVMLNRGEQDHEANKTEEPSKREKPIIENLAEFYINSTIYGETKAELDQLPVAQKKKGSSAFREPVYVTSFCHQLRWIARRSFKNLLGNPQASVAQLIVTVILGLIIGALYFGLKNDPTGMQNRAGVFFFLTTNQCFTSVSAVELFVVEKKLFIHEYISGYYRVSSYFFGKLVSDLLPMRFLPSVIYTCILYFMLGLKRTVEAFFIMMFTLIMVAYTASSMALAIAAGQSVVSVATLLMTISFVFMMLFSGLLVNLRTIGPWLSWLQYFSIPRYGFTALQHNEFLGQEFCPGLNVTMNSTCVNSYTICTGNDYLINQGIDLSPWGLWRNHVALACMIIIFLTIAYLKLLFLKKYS

[3] = molecular target: T2, Broad substrate specificity ATP-binding cassette transporter ABCG2; test: Observed permeability in MDCK2 cells expressing rat ABCG2 assessed as ABCG2-mediated basolateral to apical transport at 10 uM after 0.5 to 1 hrs by HPLC method; assay type: ADME, cell-based; conditions: mdck-ii; method in brief: as §1
[4] = Observed permeability in MDCK2 cells assessed as apical to basolateral transport at 200 uM after 0.5 to 1 hrs by HPLC method; assay type: ADME, cell-based, Canis lupus familiaris; conditions: dog, mdck-ii; method in brief: as §1
[5] = molecular target: T2, Broad substrate specificity ATP-binding cassette transporter ABCG2; test: Observed permeability in MDCK2 cells expressing rat ABCG2 assessed as ABCG2-mediated apical to basolateral transport at 10 uM after 0.5 to 1 hrs by HPLC method; assay type: ADME, cell-based; conditions: mdck-ii; method in brief: as §1
ABCG2 [6] = molecular target: T3, ABCG2 (Homo sapiens, UniProt Q9UNQ0); test: Asymmetry efflux ratio in MDCK2 cells expressing human ABCG2 assessed as ABCG2-mediated drug transport ratio at 3 uM after 0.5 to 1 hrs by HPLC method; assay type: ADME, cell-based; method in brief: as §1
T3 sequence (Q9UNQ0 whole entry): T1 sequence (Q9UNQ0 whole entry)

ABCG2 [7] = molecular target: T4, ABCG2 (Rattus norvegicus, UniProt Q80W57); test: Asymmetry efflux ratio in MDCK2 cells expressing rat ABCG2 assessed as ABCG2-mediated drug transport ratio at 3 uM after 0.5 to 1 hrs by HPLC method; assay type: ADME, cell-based; method in brief: as §1
T4 sequence (Q80W57 whole entry): T2 sequence (Q80W57 whole entry)

[8] = Asymmetry efflux ratio in MDCK2 cells assessed as drug transport ratio at 50 uM after 0.5 to 1 hrs by HPLC method; assay type: ADME, cell-based, Canis lupus familiaris, MDCK-II; conditions: dog, MDCK; method in brief: as §1
[9] = Observed permeability in MDCK2 cells assessed as basolateral to apical transport at 200 uM after 0.5 to 1 hrs by HPLC method; assay type: ADME, cell-based, Canis lupus familiaris; conditions: dog, mdck-ii; method in brief: as §1
[10] = molecular target: T1, Broad substrate specificity ATP-binding cassette transporter ABCG2; test: Observed permeability in MDCK2 cells expressing human ABCG2 assessed as ABCG2-mediated basolateral to apical transport at 30 uM after 0.5 to 1 hrs by HPLC method; assay type: ADME, cell-based; conditions: mdck-ii; method in brief: as §1
[11] = Observed permeability in MDCK2 cells assessed as apical to basolateral transport at 3 to 200 uM after 0.5 to 1 hrs by HPLC method; assay type: ADME, cell-based, Canis lupus familiaris; conditions: dog, mdck-ii; method in brief: as §1
[12] = molecular target: T1, Broad substrate specificity ATP-binding cassette transporter ABCG2; test: Observed permeability in MDCK2 cells expressing human ABCG2 assessed as ABCG2-mediated apical to basolateral transport at 10 uM after 0.5 to 1 hrs by HPLC method; assay type: ADME, cell-based; conditions: mdck-ii; method in brief: as §1
ABCG2 [13] = molecular target: T3, ABCG2; test: Asymmetry efflux ratio in MDCK2 cells expressing human ABCG2 assessed as ABCG2-mediated drug transport ratio at 200 uM after 0.5 to 1 hrs by HPLC method; assay type: ADME, cell-based; method in brief: as §1
[14] = molecular target: T1, Broad substrate specificity ATP-binding cassette transporter ABCG2; test: Observed permeability in MDCK2 cells expressing human ABCG2 assessed as ABCG2-mediated apical to basolateral transport at 200 uM after 0.5 to 1 hrs by HPLC method; assay type: ADME, cell-based; conditions: mdck-ii; method in brief: as §1
[15] = molecular target: T1, Broad substrate specificity ATP-binding cassette transporter ABCG2; test: Observed permeability in MDCK2 cells expressing human ABCG2 assessed as ABCG2-mediated apical to basolateral transport at 50 uM after 0.5 to 1 hrs by HPLC method; assay type: ADME, cell-based; conditions: mdck-ii; method in brief: as §1
[16] = molecular target: T2, Broad substrate specificity ATP-binding cassette transporter ABCG2; test: Observed permeability in MDCK2 cells expressing rat ABCG2 assessed as ABCG2-mediated basolateral to apical transport at 200 uM after 0.5 to 1 hrs by HPLC method; assay type: ADME, cell-based; conditions: mdck-ii; method in brief: as §1

| Papp [1] [uL/hr/cm2] | Papp [2] [uL/hr/cm2] | Papp [3] [uL/hr/cm2] | Papp [4] [uL/hr/cm2] | Papp [5] [uL/hr/cm2] | efflux ratio at 3 µM (ABCG2 [6]) | efflux ratio at 3 µM (ABCG2 [7]) | efflux ratio at 50 µM [8] | Papp [9] [uL/hr/cm2] | Papp [10] [uL/hr/cm2] | Papp [11] [uL/hr/cm2] | Papp [12] [uL/hr/cm2] | efflux ratio at 200 µM (ABCG2 [13]) | Papp [14] [uL/hr/cm2] | Papp [15] [uL/hr/cm2] | Papp [16] [uL/hr/cm2] | Structure (SMILES) |
| --- | --- | --- | --- | --- | --- | --- | --- | --- | --- | --- | --- | --- | --- | --- | --- | --- |
| 156 | 127 | 224 | 130 | 30.1 | 15 | 34 | 1.04 | 135 | 211 | 121 | 31.6 | 1 | 132 | 109 | 136 | COc1ccnc(C[S@+]([O-])c2nc3cc(OC(F)F)ccc3[nH]2)c1OC |
| 195 | 126 | 229 | 142 | 20.9 | 8.61 | 18.7 | 1.09 | 140 | 240 | 121 | 42.2 | 1.42 | 126 | 79.6 | 162 | COc1ccnc(C[S@@+]([O-])c2nc3cc(OC(F)F)ccc3[nH]2)c1OC |
